The list is not random: actives were taken first. Their share in the collection is about 5.2%.
ZTA counter: ZTA (EBV) inhibition in EBNA-1 counter-screen; P03206; 320,000 compounds, 0.15% hits; ZTA-DNA binding, fluorescence polarization; AID 2234; inhibition, % at 11 µM; in the data active means inhibition above about 33%
Target sequence (P03206 whole entry, looked up): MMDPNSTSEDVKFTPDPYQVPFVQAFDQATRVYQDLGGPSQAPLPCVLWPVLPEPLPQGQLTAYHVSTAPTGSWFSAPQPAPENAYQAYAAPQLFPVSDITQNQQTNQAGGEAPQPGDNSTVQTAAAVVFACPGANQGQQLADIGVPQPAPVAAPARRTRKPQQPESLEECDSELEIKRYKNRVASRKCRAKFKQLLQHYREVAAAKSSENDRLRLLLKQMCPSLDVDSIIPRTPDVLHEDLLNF
ALR H2O2 inh: inhibitors of human ALR sulfhydryl oxidase, primary screen, biochemical, H2O2 detection, HRP-luminol luminescence, single point. FAD-linked sulfhydryl oxidase ALR (Homo sapiens), P55789. purified ALR, DTT oxidation. inhibition, % (no concentration beside the values). 290,000 compounds, 3.8% hits. AID 485317, 2010;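 active means mean replicate inhibition above about 79%, with every replicate also reaching it, limit read from the data; inconclusive means only one of the two criteria met; inactive means mean below limit and not every replicate reaching it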
Target sequence (P55789 whole entry, looked up): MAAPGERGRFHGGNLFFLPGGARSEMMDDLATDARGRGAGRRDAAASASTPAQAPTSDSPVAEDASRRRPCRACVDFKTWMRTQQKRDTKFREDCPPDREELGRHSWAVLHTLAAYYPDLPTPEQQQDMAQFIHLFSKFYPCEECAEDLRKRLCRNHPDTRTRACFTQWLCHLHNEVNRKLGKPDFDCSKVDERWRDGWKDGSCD
EBNA-1 inhibitor: EBNA-1 DNA-binding inhibitors, primary screen, biochemical, fluorescence polarization; inhibition, % at 14.8 µM; 300,000 compounds, 0.34% hits; in the data active means inhibition above about 28%
PfM18AAP inh: PfM18AAP inhibitors, malaria aminopeptidase, primary screen, biochemical, QFRET, recombinant enzyme; M18 aspartyl aminopeptidase (Plasmodium falciparum 3D7); H-Glu-NHMec fluorogenic cleavage; inhibition, % at 7.35 µM; 290,000 compounds, 1.2% hits; AID 1822, 2009;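 active means inhibition above the campaign mean inhibition over all tested compounds plus 3 SD, cut at about 28% in these data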;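 further: 0% = plate median of test compound wells and 100% = 2 mM ZnCl2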
core dimer inh: inhibitors of HCV core protein dimerization, primary screen, biochemical, TR-FRET, high-throughput; TR-FRET GST/Flag-core106 dimerization, 1536-well; inhibition, % at 5 µM; 300,000 compounds, 0.33% hits;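 active means inhibition above the mean of all tested compounds plus 3 SD, set per screening campaign, cut at about 45% in these data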
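System: GST/Flag-tagged HCV core106 proteins. Incubation: compound-protein-antibody incubation 4 h at 22.5 °C. Technique: HTRF with 340 nm excitation, 617/671 nm emission. Medium: KF-containing HEPES buffer, pH 7.45, DTT, CHAPS, BSA. Read-out: inhibition (%) from 671 over 617 nm ratio. Also added: Eu(K)-anti-GST 90 ng/mL plus XL665-anti-Flag 1 µg/mL.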
HCV NS3 hel inh: inhibitors of HCV NS3 helicase, primary screen, biochemical, Cy5 molecular beacon fluorescence | Hepatitis C virus NS3 helicase | NS3 helicase DNA unwinding | inhibition, % at 10.9 µM | 290,000 compounds, 0.56% hits;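 active means inhibition above the mean of all tested compounds plus 3 SD, set per campaign, cut at about 35% in these data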;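 further: 0% = DMSO wells and 100% = thioflavine S control wells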
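System: NS3 helicase fragment of HCV / Schedule: 1 h at 25 °C / Control set: DMSO alone as 0% and 110 µM thioflavine S as 100% / Reagent: Cy5/quencher beacon DNA duplex and ATP to start / Technique: Cy5 fluorescence / Replication: singlicate / Evaluation: % inhibition of end-to-start signal ratio versus controls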
The depositor's hits bear a star; ? = inconclusive; · = not tested or not shown.

SMILES	ZTA counter	ALR H2O2 inh	EBNA-1 inhibitor	PfM18AAP inh	core dimer inh	HCV NS3 hel inh
CCN(CC(=O)NCc1cccs1)C(=O)/C=C/c1cccc(Cl)c1Cl	4	4	-3	·	-1	·
Cc1cc(SCc2cccc([N+](=O)[O-])c2)nc(=O)[nH]1	8	12	0	-4	22	9
CC(C)CN1C(=O)/C(=C/c2cccs2)NC1=S	16	99*	14	7	-4	-4
Cc1cc(C(=O)CN2C(=O)C(=O)N(CC(C)C)C2=O)c(C)n1C1CC1	16	·	·	·	·	·
COc1cccc(NC(=O)N2CCN(c3cccc(C)c3)C(C)C2)c1 (stereo not given)	-3	99*	-6	-2	-2	0
COc1cccc(NC(=O)CSc2nn3c(=O)c(C)nnc3s2)c1	-23	99*	-6	5	5	4
CCCCNC(=O)c1ccc2nc(-c3ccco3)c(-c3ccco3)nc2c1	3	-236	3	2	50*	20
Cc1cc(NC(=O)CSCC(=O)Nc2nc3ccccc3[nH]2)no1	4	-23	-4	·	-2	·
COc1cc(CNC(C)(C)CO)ccc1OCC(=O)NC(C)(C)C	4	-6	2	-2	-4	5
CSc1ccc2c(c1)N(CCC1CCCCN1C)c1ccccc1S2 (stereo not given)	-19	99*	-6	2	-26	-83
COc1ccc(N2CCN(C(=S)Nc3ccccc3OC)CC2)cc1	14	4	5	3	3	4
CCOC(=O)N/N=C/c1ccc(F)cc1	-5	16	5	-8	-1	1
Cn1nc(C(=O)NNC(=O)C(CCC(N)=O)NS(=O)(=O)c2ccc(Cl)cc2)c2ccccc2c1=O (stereo not given)	13	0	·	·	·	·
COc1cc(/C=C/C(=O)OCC(=O)NC(=O)NC(C)(C)C)ccc1O	2	99*	-4	6	0	-10
CCc1nc(SCC(=O)Nc2ccccc2C)n[nH]1	2	-4	-1	-14	-1	5
Nc1ncn(-c2ncc(C(F)(F)F)cc2Cl)n1	-13	·	4	-1	6	-3
Cc1ccc2c(c1)-n1c(nc3ccccc3c1=O)C(CC(C)C)NC2=O (stereo not given)	·	6	·	·	·	·
Nc1c(Cl)ncnc1N/N=C/c1cccc(O)c1	-4	97*	-4	15	-7	-10
CCSc1nc2sccc2c(=O)n1-c1ccccc1	2	-1	4	-14	16	-4
N#CC1=C(N)Oc2c(ccc3ccccc23)C1c1ccsc1 (stereo not given)	15	-60	-21	6	71*	14
COc1ccc(/C=C(\C#N)C(=O)Nc2cccnc2)cc1	1	-1	14	0	5	2
Cc1cccc(-n2cnc3c(c2=O)c2nc4ccccc4nc2n3Cc2ccco2)c1	6	4	-1	·	60*	·
COC(=O)/C=C1/S/C(=N/NC(=O)c2ccccc2OC)NC1=O	19	97*	6	12	6	-5
Cc1cccc(NC(=O)CCOc2ccccc2)c1	-4	98*	7	-4	2	3
Cc1nc2cc(NC(=O)c3ccc(S(=O)(=O)N(C)c4ccccc4)cc3)ccc2o1	-1	0	10	11	-2	-2
SMILES	ZTA counter	ALR H2O2 inh	EBNA-1 inhibitor	PfM18AAP inh	core dimer inh	HCV NS3 hel inh
Cc1ccc(-c2csc(N)n2)s1	-13	99*	0	15	1	7
CCOC(=O)N1CCN(C(=O)CS(=O)(=O)Cc2nc(-c3ccccc3C)oc2C)CC1	5	-5	1	0	-5	12
Cc1cccc(Nc2nn3c(=O)c4ccccc4nc3s2)c1	-18	-3	4	-1	69*	-16
COc1ccc(C2=NN(Cc3ccccc3)C3C(=O)NC(=O)C23)cc1 (stereo not given)	0	13	5	0	0	4
CCOC(=O)/C=C/[C@H]1CCc2cccc(Cl)c2O1	-3	2	·	·	·	·
CC(=O)C1=C(O)C(=O)N(Cc2ccccc2)C1c1ccc(N(C)C)cc1 (stereo not given)	-8	96*	-10	15	-4	13
CCOc1ccccc1NC(=O)CN(c1ccc(OC)cc1)S(=O)(=O)c1c(C)[nH]c(=O)[nH]c1=O	-20	-7	-3	-1	6	3
Cc1ncc(N=Nc2ccc(F)cc2)c(-c2ccc(Cl)cc2)n1	-2	-14	-1	-1	-1	5
Cc1cccc(NCc2nc(-c3ccccc3)no2)c1	-3	91*	-7	-2	1	-6
O=C(CC1C(=O)NCCN1Cc1ccc(F)cc1)NCCN1CCCc2ccccc21 (stereo not given)	-15	99*	-7	8	-9	-6
O=C(COc1ccccc1)N1CCN=C1SCc1cccnc1	11	100*	6	5	-1	6
COCc1cc(C)nc(OCC(=O)N/N=C/c2ccc(OC)c(O)c2)c1C#N	4	99*	-5	4	-6	-2
CSc1ccc(-c2nc(CSCC(=O)NC3CC3)c(C)o2)cc1	-3	98*	-7	0	3	-5
COc1ccc(-c2cc(-c3n[nH]c(=S)n3-c3cc(OC)ccc3OC)[nH]n2)cc1	6	83*	-2	1	8	15
O=C1c2ccccc2NC2(CCCCC2)N1c1ccc(O)cc1	-13	99*	-2	12	0	14
O=C(Cn1c2ccccc2c2nc3n(c(=O)c21)CCS3)Nc1ccccc1C(F)(F)F	2	0	-9	4	-11	5
Cc1nnc(NC(=O)C2CC(=O)N(C(C)c3ccccc3)C2)s1 (stereo not given)	-3	-4	0	1	1	4
Cc1cccc(N2CCN(C(=O)c3ccc(NS(=O)(=O)c4ccc5[nH]c(=O)[nH]c5c4)cc3)CC2)c1C	14	-1	-5	2	24	-16
N#C/C(=C\c1ccc2c(c1)OCO2)C(N)=S	0	1	-4	32*	4	-6
O=C(Nc1ccccc1N1CCCCC1)c1ccc(-c2cccc(Cl)c2)o1	-8	3	-3	-3	-9	-16
COc1ccccc1-c1coc2cc(O)cc(O)c2c1=O	-2	16	2	-6	2	-8
